For 14 compounds, MIC results are on record in ChEMBL document CHEMBL1127493, “Glycylcyclines. 1. A new generation of potent antibacterial agents through modification of 9-aminotetracyclines” (1994).

What all share (assay type): functional
For assay [1], the system named is Escherichia coli. Kind of assay: In vitro minimum inhibitory concentration against Escherichia coli J3272 (tet D efflux). The method, boiled down: (§1)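 Agar dilution on Mueller–Hinton II agar; inoculum (1-5) × 10^5 CFU/mL; antibiotic concentrations 32–0.004 µg/mL; plates incubated 18 h at 35 °C in forced-air incubator. MIC taken as lowest concentration inhibiting growth of the test organism (tetracycline-sensitive and tetracycline-resistant strains).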

The test system of assay [2] is Staphylococcus aureus. Briefly: In vitro minimum inhibitory concentration against Staphylococcus aureus UBMS 90-3 (sensitive). The method, boiled down: as §1
For assay [3], the system named is Escherichia coli. Kind of assay: In vitro minimum inhibitory concentration against Escherichia coli PRP-1 (tet A efflux). The procedure, abridged:
as §1

The subject of assay [4] is Escherichia coli. Briefly: In vitro minimum inhibitory concentration against Escherichia coli UBMS 88-1 (tet B efflux). The procedure, abridged: as §1
In assay [5] the test system is Staphylococcus aureus. Kind of assay: In vitro minimum inhibitory concentration against Staphylococcus aureus smith (sensitive). The method, boiled down: as §1
For assay [6], the system named is Staphylococcus aureus. Briefly: In vitro minimum inhibitory concentration against Staphylococcus aureus UBMS 90-1 (tet M ribosomal protection). The method, boiled down: as §1
For assay [7], the system named is Staphylococcus aureus. Kind of assay: In vitro minimum inhibitory concentration against Staphylococcus aureus UBMS 88-7 (tet K efflux). The procedure, abridged: as §1
For assay [8], the system named is Escherichia coli. Briefly: In vitro minimum inhibitory concentration against Escherichia coli UBMS 90-5 (sensitive). The method, boiled down:
as §1

For assay [9], the system named is Enterococcus faecalis. Kind of assay: In vitro minimum inhibitory concentration against Enterococcus faecalis ATCC 29212. The method, boiled down: as §1
The test system of assay [10] is Escherichia coli. Kind of assay: In vitro minimum inhibitory concentration against Escherichia coli J3272 (tet C efflux). The procedure, abridged:
as §1

Assay [11] deals with Escherichia coli. Briefly: In vitro minimum inhibitory concentration against Escherichia coli UBMS 90-4 (tet M ribosomal protection). The procedure, abridged:
as §1

Converted amounts (≈) assume the structure as drawn.

On to `CN(C)CC(=O)Nc1cc(N(C)C)c2c(c1O)C(=O)C1=C(O)[C@]3(O)C(O)=C(C(N)=O)C(=O)[C@@H](N(C)C)C3CC1C2.Cl` (stereo partly drawn), for which the MIC – broadly, the least concentration at which growth counts as inhibited – in [1] worked out at 0.12 µg/mL; in assay [2] it was 0.06 µg/mL; in assay [3] it was 2 µg/mL; in assay [4] it was 0.25 µg/mL; in assay [5], 0.12 µg/mL; in assay [6] it was 0.25 µg/mL. Besides, the MIC in assay [7] is 2 µg/mL; in assay [8] it was 0.25 µg/mL; in [9], 0.06 µg/mL; in assay [10], 1 µg/mL; in [11], 0.25 µg/mL.
Turning to `CN(C)c1cc(NC=O)c(O)c2c1CC1CC3[C@H](N(C)C)C(=O)C(C(N)=O)=C(O)[C@@]3(O)C(=O)C1=C2O` (stereo partly drawn), the MIC was 8 µg/mL (≈ 16 µM) in [1]; 0.03 µg/mL (≈ 0.0599 µM) in assay [2]; 16 µg/mL (≈ 32 µM) in assay [3]; greater than 32 µg/mL in assay [4]; 0.03 µg/mL (≈ 0.0599 µM) in assay [5]; 0.06 µg/mL (≈ 0.12 µM) in [6]. Moreover, the MIC was 4 µg/mL (≈ 7.99 µM) in assay [7]; 0.25 µg/mL (≈ 0.499 µM) in assay [8]; 0.03 µg/mL (≈ 0.0599 µM) in [9]; greater than 32 µg/mL in assay [10]; 1 µg/mL (≈ 2 µM) in [11].
For the compound `CN(C)[C@@H]1C(=O)C(C(N)=O)=C(O)[C@@]2(O)C(=O)C3=C(O)c4c(O)c(NC=O)cc(I)c4CC3CC12.O=S(=O)(O)O` (stereo partly drawn), the MIC in [2] is 0.03 µg/mL; in assay [3] it was greater than 32 µg/mL; in assay [4] it was greater than 32 µg/mL; in assay [5], 0.03 µg/mL; in assay [6], 4 µg/mL; in assay [7] it was 16 µg/mL. Moreover, the MIC in [8] is 0.5 µg/mL; in assay [9] it was 0.25 µg/mL; in assay [10], greater than 32 µg/mL; in [11], 32 µg/mL.
Regarding `CCN(CC)c1cc(N)c(O)c2c1CC1CC3[C@H](N(C)C)C(=O)C(C(N)=O)=C(O)[C@@]3(O)C(=O)C1=C2O.Cl` (stereo partly drawn), the minimum inhibitory concentration (MIC) was 0.03 µg/mL in assay [2]; 2 µg/mL in assay [3]; 2 µg/mL in assay [4]; 0.03 µg/mL in assay [5]; 2 µg/mL in assay [6]; 0.06 µg/mL in assay [7]. For the same compound, the MIC in assay [8] was 1 µg/mL; in [9], 0.12 µg/mL; in assay [10], 4 µg/mL; in assay [11], 32 µg/mL.
`CCN(CC)c1cc(NC(C)=O)c(O)c2c1CC1CC3[C@H](N(C)C)C(=O)C(C(N)=O)=C(O)[C@@]3(O)C(=O)C1=C2O` (stereo partly drawn): the MIC in [2] was 0.12 µg/mL (≈ 0.221 µM); in assay [3] it was greater than 32 µg/mL; in assay [4] it was 32 µg/mL (≈ 59 µM); in [5], 0.12 µg/mL (≈ 0.221 µM); in [6] it was 2 µg/mL (≈ 3.69 µM); in assay [7] it was 2 µg/mL (≈ 3.69 µM). Besides, the MIC is 32 µg/mL (≈ 59 µM) in [8], 0.25 µg/mL (≈ 0.461 µM) in assay [9], greater than 32 µg/mL in assay [10] and 32 µg/mL (≈ 59 µM) in assay [11].
`CC(=O)Nc1cc(I)c2c(c1O)C(O)=C1C(=O)[C@]3(O)C(O)=C(C(N)=O)C(=O)[C@@H](N(C)C)C3CC1C2.O=S(=O)(O)O` (stereo partly drawn): the MIC in assay [2] is 0.12 µg/mL; in assay [3], greater than 128 µg/mL; in [4] it was greater than 128 µg/mL; in assay [5] it was 0.12 µg/mL; in assay [6], 1 µg/mL; in assay [7] it was 16 µg/mL. Moreover, the MIC in [8] is 16 µg/mL; in [9], 0.25 µg/mL; in assay [10], greater than 128 µg/mL; in assay [11], greater than 128 µg/mL.
As to `CN(C)[C@@H]1C(=O)C(C(N)=O)=C(O)[C@@]2(O)C(=O)C3=C(O)c4c(ccc(N)c4O)CC3CC12.O=S(=O)(O)O` (stereo partly drawn), the MIC in [2] was less than 0.015 µg/mL; in [3], 32 µg/mL; in [4] it was greater than 32 µg/mL; in [5], 0.03 µg/mL; in assay [6], 8 µg/mL; in assay [7] it was 4 µg/mL. Also, the MIC is 1 µg/mL in [8], 0.5 µg/mL in assay [9], greater than 32 µg/mL in [10] and 16 µg/mL in [11].
Consider `CN(C)[C@@H]1C(O)=C(C(N)=O)C(=O)[C@@]2(O)C(O)=C3C(=O)c4c(O)cccc4[C@@](C)(O)[C@H]3C[C@@H]12` [TETRACYCLINE], for which the MIC in assay [1] was 32 µg/mL (≈ 72 µM); in assay [2], 0.25 µg/mL (≈ 0.563 µM); in [3], 32 µg/mL (≈ 72 µM); in assay [4] it was greater than 32 µg/mL; in [5], 0.25 µg/mL (≈ 0.563 µM); in [6], greater than 32 µg/mL. Besides, the MIC was greater than 32 µg/mL in [7], 1 µg/mL (≈ 2.25 µM) in [8], greater than 32 µg/mL in [10] and greater than 32 µg/mL in assay [11].
`CC(=O)Nc1ccc2c(c1O)C(O)=C1C(=O)[C@]3(O)C(O)=C(C(N)=O)C(=O)[C@@H](N(C)C)C3CC1C2.O=S(=O)(O)O` (stereo partly drawn): the MIC in assay [1] was 0.5 µg/mL; in [2] it was 0.12 µg/mL; in [3], greater than 32 µg/mL; in [4], greater than 32 µg/mL; in assay [5], 0.12 µg/mL; in assay [6] it was 2 µg/mL. Also, the minimum inhibitory concentration (MIC) in assay [7] is 32 µg/mL; in assay [8], 8 µg/mL; in assay [9], 0.25 µg/mL; in [10], greater than 32 µg/mL; in assay [11] it was 8 µg/mL.
Consider `CCN(CC)c1cc(NC=O)c(O)c2c1CC1CC3[C@H](N(C)C)C(=O)C(C(N)=O)=C(O)[C@@]3(O)C(=O)C1=C2O` (stereo partly drawn), for which the MIC amounted to 0.03 µg/mL (≈ 0.0568 µM) in assay [2]; 32 µg/mL (≈ 60.5 µM) in assay [3]; 16 µg/mL (≈ 30.3 µM) in assay [4]; 0.03 µg/mL (≈ 0.0568 µM) in [5]; 0.5 µg/mL (≈ 0.946 µM) in [6]; 0.25 µg/mL (≈ 0.473 µM) in [7]. The MIC in [8] amounted to 0.5 µg/mL (≈ 0.946 µM); in assay [9], 0.06 µg/mL (≈ 0.114 µM); in assay [10], 32 µg/mL (≈ 60.5 µM); in [11], 8 µg/mL (≈ 15.1 µM).
As to `CN(C)[C@@H]1C(=O)C(C(N)=O)=C(O)[C@@]2(O)C(=O)C3=C(O)c4c(ccc(NC=O)c4O)CC3CC12.O=S(=O)(O)O` (stereo partly drawn), the MIC is less than 0.015 µg/mL in [2]; greater than 32 µg/mL in assay [3]; 32 µg/mL in assay [4]; 0.03 µg/mL in assay [5]; 1 µg/mL in assay [6]; greater than 32 µg/mL in assay [7]. Moreover, the minimal inhibitory concentration (MIC) in [8] was 0.25 µg/mL; in assay [9], 0.06 µg/mL; in assay [10] it was greater than 32 µg/mL; in assay [11] it was 1 µg/mL.
Turning to `CN(C)c1ccc(O)c2c1C[C@H]1C[C@H]3[C@H](N(C)C)C(O)=C(C(N)=O)C(=O)[C@@]3(O)C(O)=C1C2=O` [MINOCYCLINE], the MIC in [1] turned out to be 8 µg/mL (≈ 17.5 µM); in [2], 0.12 µg/mL (≈ 0.262 µM); in assay [3] it was 4 µg/mL (≈ 8.74 µM); in assay [4], 16 µg/mL (≈ 35 µM); in [5], 0.12 µg/mL (≈ 0.262 µM); in assay [6] it was 4 µg/mL (≈ 8.74 µM). Moreover, the MIC in [7] is 0.25 µg/mL (≈ 0.546 µM); in assay [8], 1 µg/mL (≈ 2.19 µM); in assay [10], 4 µg/mL (≈ 8.74 µM); in assay [11], greater than 32 µg/mL.
With `CN(C)[C@@H]1C(=O)C(C(N)=O)=C(O)[C@@]2(O)C(=O)C3=C(O)c4c(O)c(N)cc(I)c4CC3CC12.O=S(=O)(O)O` (stereo partly drawn), the MIC in assay [2] was 0.03 µg/mL; in assay [3], greater than 32 µg/mL; in [4], greater than 32 µg/mL; in [5] it was less than 0.015 µg/mL; in assay [6], 0.5 µg/mL; in [7], 0.5 µg/mL. In addition, the minimal inhibitory concentration (MIC) in [8] is 4 µg/mL; in assay [9], 0.12 µg/mL; in assay [10], greater than 32 µg/mL; in [11] it was greater than 32 µg/mL.
With `CC(=O)Nc1cc(N(C)C)c2c(c1O)C(O)=C1C(=O)[C@]3(O)C(O)=C(C(N)=O)C(=O)[C@@H](N(C)C)C3CC1C2` (stereo partly drawn), the MIC in assay [2] is 0.25 µg/mL (≈ 0.486 µM); in assay [3], greater than 32 µg/mL; in assay [4], greater than 32 µg/mL; in [5], 0.25 µg/mL (≈ 0.486 µM); in assay [6], 1 µg/mL (≈ 1.94 µM); in [7], 8 µg/mL (≈ 15.5 µM). Further, the MIC was 8 µg/mL (≈ 15.5 µM) in [8], 0.25 µg/mL (≈ 0.486 µM) in assay [9], greater than 32 µg/mL in [10] and 4 µg/mL (≈ 7.77 µM) in assay [11].
